Measurements collected from several papers.
Protocols differ between the studies behind these lines.
MDM4: Protein Mdm4 (MDM4, Homo sapiens, UniProt O15151)
GLP1R: Glucagon-like peptide 1 receptor (GLP1R, Homo sapiens, UniProt P43220)
DRD3: D(3) dopamine receptor (DRD3, Homo sapiens, UniProt P35462)

CC(C)[C@@H]1NC(=O)[C@H](CO)NC(=O)[C@H](CO)NC(=O)[C@H](CO)N(C)C(=O)[C@H](CC(=O)O)NC(=O)[C@H](CO)NC(=O)[C@H](Cc2ccccc2)NC(=O)CSC[C@@H](C(=O)NCC(N)=O)NC(=O)[C@H](CC(N)=O)NC(=O)[C@H](CCCNC(=N)N)NC(=O)[C@H](Cc2ccc(-c3ccccc3)cc2)NC(=O)[C@H](Cc2ccc(-c3ccccc3)cc2)NC(=O)[C@H](CC(N)=O)NC(=O)[C@@H]2CCCN2C1=O — Ki (MDM4; ligand displacement; TR-FRET): 0.74 µM
CC(C)C[C@H](NC(=O)[C@H](Cc1ccc(O)cc1)NC(=O)[C@H](CO)NC(=O)[C@H](CO)NC(=O)[C@@H](NC(=O)[C@H](CC(=O)O)NC(=O)[C@H](CO)NC(=O)[C@@H](NC(=O)[C@H](Cc1ccc(O)cc1)NC(=O)[C@@H](NC(=O)CNC(=O)[C@H](CC(=O)O)NC(=O)[C@H](C)NC(=O)[C@@H](N)Cc1c[nH]cn1)[C@@H](C)O)[C@@H](C)O)C(C)C)C(=O)N[C@@H](CCC(N)=O)C(=O)N[C@@H](CC(=O)O)C(=O)N[C@@H](CCC(N)=O)C(=O)N[C@@H](C)C(=O)N[C@@H](C)C(=O)N[C@@H](CCCCN)C(=O)N[C@@H](CCC(=O)O)C(=O)N[C@@H](Cc1ccccc1)C(=O)N[C@H](C(=O)N[C@@H](CO)C(=O)N[C@@H](Cc1c[nH]c2ccccc12)C(=O)N[C@@H](CC(C)C)C(=O)N[C@@H](CCCCN)C(=O)N[C@H](C(=O)NCC(=O)N[C@@H](CCCNC(=N)N)C(=O)NCC(=O)O)[C@@H](C)O)C(C)C — EC50 (GLP1R; reporter gene; agonist; luciferase): 0.000436 µM
CO[C@H]1C[C@H](O[C@H]2[C@H](C)O[C@@H](O[C@@H]3/C(C)=C/C[C@@H]4C[C@@H](C[C@]5(C=C[C@H](C)[C@@H](C6CCCCC6)O5)O4)OC(=O)[C@@H]4C=C(C)[C@@H](O)[C@H]5OC/C(=C\C=C\[C@@H]3C)[C@]54O)C[C@@H]2OC)O[C@@H](C)[C@@H]1O — IC50 (Nuclear receptor subfamily 1 group I member 3 (Homo sapiens, UniProt Q14994); reporter gene; antagonist): 43.2 µM
CC[C@H](C)[C@H](NC(=O)[C@H](Cc1ccccc1)NC(=O)[C@H](CC(=O)O)NC(=O)[C@H](CCCCN)NC(=O)[C@H](C)NC(=O)[C@H](C)NC(=O)[C@H](CCC(N)=O)NC(=O)CNC(=O)[C@H](CCC(=O)O)NC(=O)[C@H](CC(C)C)NC(=O)[C@H](Cc1ccc(O)cc1)NC(=O)[C@H](CO)NC(=O)[C@H](CO)NC(=O)[C@@H](NC(=O)[C@H](CC(=O)O)NC(=O)[C@H](CO)NC(=O)[C@@H](NC(=O)[C@H](Cc1ccc(O)cc1)NC(=O)[C@@H](NC(=O)CNC(=O)[C@H](CC(=O)O)NC(=O)[C@H](C)NC(=O)[C@@H](N)Cc1c[nH]cn1)[C@@H](C)O)[C@@H](C)O)[C@@H](C)CC)C(=O)N[C@@H](C)C(=O)N[C@@H](Cc1c[nH]c2ccccc12)C(=O)N[C@@H](CC(C)C)C(=O)N[C@@H](CCSC)C(=O)N[C@@H](CC(N)=O)C(=O)NCC(=O)N[C@@H](CCCNC(=N)N)C(=O)NCC(=O)O — EC50 (GLP1R; reporter gene; agonist; luciferase): 0.000583 µM
CC(C)[C@@H]1NC(=O)[C@H](CO)NC(=O)[C@H](CO)NC(=O)[C@H](CO)N(C)C(=O)[C@H](CC(=O)O)NC(=O)[C@H](CO)NC(=O)[C@H](Cc2ccccc2)NC(=O)CSC[C@@H](C(=O)NCC(N)=O)NC(=O)[C@H](CC(N)=O)NC(=O)[C@H](CCCNC(=N)N)NC(=O)[C@H](C)NC(=O)[C@H](Cc2ccc(-c3ccccc3)cc2)NC(=O)[C@H](CC(N)=O)NC(=O)[C@@H]2CCCN2C1=O — IC50 (MDM4; ligand displacement; TR-FRET): > 10 µM
Cc1cc(O)cc(C)c1C[C@H](N)C(=O)N[C@H](C)C(=O)NCC(=O)N[C@@H](Cc1ccc(Cl)cc1)C(=O)N(C)CCC[C@@]1(c2ccc(F)cc2)OCc2cc(C#N)ccc21 — Ki (DRD3; ligand displacement; radioligand): 0.89 µM
CSc1nc(N[C@H](C(C)C)C2CC2)c2ncn([C@H]3[C@H](O)[C@H](O)[C@]4(CO)C[C@H]34)c2n1 — Ki (DRD3; ligand displacement; radioligand): 2.23 µM
Nc1c(S(=O)(=O)O)cc(Nc2ccc(Nc3nc(Cl)nc(Nc4cccc(S(=O)(=O)O)c4)n3)c(S(=O)(=O)O)c2)c2c1C(=O)c1ccccc1C2=O — IC50 (Pantothenate kinase 3 (PANK3, Homo sapiens, UniProt Q9H999); enzyme activity; inhibitor; ATP luminescence): 1.3 µM
O=C(O)[C@H]1O[C@@H](Oc2cc(O)cc(/C=C/c3ccc(O)cc3)c2)[C@H](O)[C@@H](O)[C@@H]1O — Ki (Cannabinoid receptor 1 (Cnr1, Mus musculus, UniProt P47746); ligand displacement; radioligand; cell membranes): > 100 µM
COc1ncccc1-c1cnn2ccc(N3CCN(C(=O)OC(C)C)CC3)nc12 — IC50 (Glutamate NMDA receptor; GRIN1/GRIN2B (GRIN1/GRIN2B, Homo sapiens, UniProt Q05586+Q13224); ion current; inhibitor): > 25 µM
COc1cc(N)c(Cl)cc1C(=O)NC1CCN(CCCOc2ccc(F)cc2)CC1OC (stereo not drawn) — IC50 (DRD3; ligand displacement; radioligand): 6.32 µM
CC(C)[C@H](NC(=O)[C@@H]1CSSC(C)(C)[C@H](NC(=O)[C@@H](N)CC(=O)O)C(=O)N[C@@H](Cc2ccccc2)C(=O)N[C@H](Cc2c[nH]c3ccccc23)C(=O)N[C@@H](CCCN)C(=O)N[C@@H](Cc2ccc(N)cc2)C(=O)N1)C(=O)O — Ki (Urotensin-2 receptor (UTS2R, Homo sapiens, UniProt Q9UKP6); ligand displacement; radioligand; cell membranes): 0.00269 µM
CCCC[C@@H](NC(=O)[C@@H](N)Cc1c(C)cc(O)cc1C)C(=O)NCC(=O)N[C@@H](Cc1ccc(F)cc1)C(=O)N(C)CCC[C@@]1(c2ccc(F)cc2)OCc2cc(C#N)ccc21 — Ki (DRD3; ligand displacement; radioligand): 2 µM
O=C(Nc1cccc(-c2ccn3c(CC4CC4)nnc3c2C(F)(F)F)c1)c1ccc(S(=O)(=O)F)cc1 — EC50 (Metabotropic glutamate receptor 5 (GRM5, Homo sapiens, UniProt P41594); calcium signal; agonist): > 50.1 µM
CCCCNNC(=O)c1ccc(Br)cc1 — IC50 (Histone deacetylase 5 (HDAC5, Homo sapiens, UniProt Q9UQL6); enzyme activity; inhibitor; fluorescence): > 100 µM
CP(=O)(O)CCC(N)C(=O)O (racemic) — Ki (Glutamine synthetase (glnA, Escherichia coli K-12, UniProt P0A9C5); enzyme activity; inhibitor): 0.8 µM
CC[C@H](C)[C@H](NC(=O)[C@H](CC(C)C)NC(=O)[C@H](Cc1c[nH]c2ccccc12)NC(=O)[C@H](CCCCN)NC(=O)[C@H](CC(C)C)NC(=O)[C@H](Cc1ccccc1)NC(=O)[C@H](CCC(=O)O)NC(=O)[C@H](CCC(N)=O)NC(=O)[C@@H](NC(=O)[C@H](C)NC(=O)[C@H](CC(C)C)NC(=O)[C@H](CC(=O)O)NC(=O)[C@H](CC(=O)O)NC(=O)[C@H](CC(C)C)NC(=O)[C@H](CC(C)C)NC(=O)[C@H](CCCCN)NC(=O)[C@H](CC(N)=O)NC(=O)[C@H](Cc1ccc(O)cc1)NC(=O)[C@H](CC(=O)O)NC(=O)[C@H](CO)NC(=O)[C@@H](NC(=O)[C@H](Cc1ccccc1)NC(=O)[C@@H](NC(=O)CNC(=O)[C@H](CC(=O)O)NC(=O)[C@H](C)NC(=O)[C@@H](N)Cc1c[nH]cn1)[C@@H](C)O)[C@@H](C)O)[C@@H](C)O)C(=O)N[C@@H](CC(N)=O)C(=O)N[C@@H](CCC(N)=O)C(=O)N[C@@H](CCCCN)C(=O)N[C@H](C(=O)N[C@H](C(=O)N[C@@H](CCC(N)=O)C(=O)O)[C@@H](C)O)C(C)C — EC50 (GLP1R; reporter gene; agonist; luciferase): 0.0015 µM
C[C@H]1COCCN1c1nc(NCc2cccnc2C(F)(F)F)c2cccnc2n1 — IC50 (A-type voltage-gated potassium channel KCND3 (KCND3, Homo sapiens, UniProt Q9UK17); ion current; inhibitor): > 33 µM
CC(C)NCC1CCc2cc(CO)c([N+](=O)[O-])cc2N1 (stereo not drawn) — IC50 (DRD3; ligand displacement; radioligand): 7.4 µM
CC(C)C[C@H](NC(=O)[C@H](Cc1c[nH]c2ccccc12)NC(=O)[C@H](C)NC(=O)[C@@H](NC(=O)[C@H](Cc1ccccc1)NC(=O)[C@H](CO)NC(=O)[C@H](CCC(N)=O)NC(=O)[C@H](C)NC(=O)[C@H](C)NC(=O)[C@H](CCC(N)=O)NC(=O)[C@H](CC(=O)O)NC(=O)[C@H](CCC(N)=O)NC(=O)[C@H](CC(C)C)NC(=O)[C@H](Cc1ccc(O)cc1)NC(=O)[C@H](CO)NC(=O)[C@H](CO)NC(=O)[C@@H](NC(=O)[C@H](CC(=O)O)NC(=O)[C@H](CO)NC(=O)[C@@H](NC(=O)[C@H](Cc1ccc(O)cc1)NC(=O)[C@@H](NC(=O)CNC(=O)[C@H](CCC(=O)O)NC(=O)[C@H](C)NC(=O)[C@@H](N)Cc1c[nH]cn1)[C@@H](C)O)[C@@H](C)O)C(C)C)C(C)C)C(=O)N[C@@H](CCCCN)C(=O)N[C@@H](CO)C(=O)NCC(=O)N[C@@H](CCC(N)=O)C(=O)N1CCC[C@H]1C(=O)O — EC50 (GLP1R; reporter gene; agonist; luciferase): 0.0295 µM
CSCC[C@H](NC(=O)[C@H](CCC(=O)O)NC(=O)[C@@H]1CCCN1C(=O)[C@@H](NC(=O)[C@@H]1CCCN1)[C@@H](C)O)C(=O)N[C@@H](CCCNC(=N)N)C(=O)N[C@@H](CCC(=O)O)C(=O)N[C@@H](CCCCN)C(=O)N[C@@H](CC(C)C)C(=O)N[C@H]1CSSC[C@@H]2NC(=O)[C@@H](NC(=O)[C@H](CC(C)C)NC(=O)[C@@H](NC(=O)[C@H](CCC(N)=O)NC(=O)[C@H](CC(C)C)NC(=O)[C@H](CC(=O)O)NC(=O)[C@@H]3CCC(=O)N3)[C@@H](C)O)CSSC[C@H](NC(=O)CNC(=O)[C@H](CC(=O)O)NC(=O)[C@H]([C@@H](C)O)NC2=O)C(=O)N[C@@H](CO)C(=O)N[C@@H](CCSC)C(=O)N[C@@H]([C@@H](C)O)C(=O)N[C@@H](CC(=O)O)C(=O)N[C@@H](CC(C)C)C(=O)N[C@@H](CO)C(=O)N[C@@H](C)C(=O)N[C@@H](CC(C)C)C(=O)N[C@H](C(=O)O)CSSC[C@@H](C(=O)NCC(=O)NCC(=O)N2CCC[C@H]2C(=O)N[C@@H](CCCNC(=N)N)C(=O)N[C@@H](Cc2c[nH]c3ccccc23)C(=O)N[C@@H](CO)C(=O)N[C@H](C(=O)N[C@@H](CCC(=O)O)C(=O)N[C@@H](C)C(=O)O)[C@@H](C)O)NC(=O)[C@H](C(C)C)NC(=O)[C@H](CCCNC(=N)N)NC(=O)[C@H](C(C)C)NC(=O)[C@H](CC(C)C)NC(=O)[C@H](C)NC(=O)[C@H](CCCNC(=N)N)NC(=O)[C@H](C(C)C)NC(=O)[C@H](Cc2ccccc2)NC(=O)[C@H](Cc2c[nH]cn2)NC(=O)[C@H](Cc2c[nH]cn2)NC(=O)CNC1=O — Ki (Relaxin receptor 2 (RXFP2, Homo sapiens, UniProt Q8WXD0); ligand displacement in cells): 0.000708 µM
